Measurements: ChEMBL document CHEMBL1138607, “Synthesis of novel thiourea, thiazolidinedione and thioparabanic acid derivatives of 4-aminoquinoline as potent antimalarials” (Bioorg Med Chem Lett, 2009)
Converted amounts (≈) assume the structure as drawn.

What was measured:
[1] = Selectivity index, ratio of IC50 for african green monkey (Cercopithecus aethiops) Vero cells to IC50 for Plasmodium falciparum 3D7; assay type: toxicity, cell-based; conditions: read-out: Ratio IC50
How it was run: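 P. falciparum 3D7 was tested by SYBR Green I fluorescence at 0.5% parasitaemia: two-fold dilutions from 500 ng/mL (seven concentrations), duplicate wells, 72 h, then lysis buffer with dye. Vero cells (1 × 10⁴/well) got MTT after 72 h with compound. Each IC₅₀ came from non-linear regression dose–response curves; selectivity index is the Vero/3D7 ratio.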

[2] = system: Plasmodium falciparum; assay: Antimalarial activity against chloroquine-sensitive Plasmodium falciparum 3D7 after 72 hrs by SYBR Green assay; conditions: 3D7, 72 h
[3] = system: Plasmodium yoelii; assay: Antiplasmodial activity as reduced parasitaemia against chloroquine-resistant Plasmodium yoelii N67 infected Swiss mice (Mus musculus) at 50 mg/kg/day after 4 days; assay type: functional; parameters: scale not given: the % may be the effect or the level left
How it was run: (§1)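 Swiss mice inoculated on day 0 with 1×10⁶ P. yoelii N-67 parasitized RBC. Groups of five received 50 mg/kg/day intraperitoneally, once daily on days 0–3, as aqueous suspensions with a few drops of Tween 80. Parasitaemia read from thin blood smears. Percent suppression calculated from the group mean against untreated infected controls.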

[4] = system: Plasmodium yoelii; assay: Antiplasmodial activity as reduced parasitaemia against chloroquine-resistant Plasmodium yoelii N67 infected Swiss mice (Mus musculus) at 50 mg/kg/day intraperitoneal dose after 10 days; assay type: functional; parameters: scale not given: the % may be the effect or the level left; how it was run: as §1
[5] = system: Plasmodium yoelii; assay: Antiplasmodial activity as reduced parasitaemia against chloroquine-resistant Plasmodium yoelii N67 infected Swiss mice (Mus musculus) at 10 mg/kg/day peroral dose over 10 days; assay type: functional; parameters: scale not given: the % may be the effect or the level left; conditions: route oral
How it was run: (§2)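 Swiss mice inoculated on day 0 with 1×10⁶ P. yoelii N-67 parasitized RBC. […] Parasitaemia read from thin blood smears. Percent suppression calculated from the group mean against untreated infected controls.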

[6] = system: Plasmodium yoelii; assay: Antiplasmodial activity as reduced parasitaemia against chloroquine-resistant Plasmodium yoelii N67 infected Swiss mice (Mus musculus) at 10 mg/kg/day peroral dose after 4 days; assay type: functional; parameters: scale not given: the % may be the effect or the level left; conditions: route oral; how it was run: as §2

| Compound | selectivity ratio [1] | IC50 [2] [µg/mL] | Activity [3] [%] | Activity [4] [%] | Activity [5] [%] | Activity [6] [%] |
| --- | --- | --- | --- | --- | --- | --- |
| S=C(NCCNc1ccnc2cc(Cl)ccc12)Nc1ccccc1 | 997 | 0.00922 (≈ 0.0258 µM) |  |  |  |  |
| S=C(NCCNc1ccnc2cc(Cl)ccc12)Nc1ccccc1Cl | 332 | 0.0205 (≈ 0.0524 µM) |  |  |  |  |
| C=CCN1C(=O)C(=O)N(CCCNc2ccnc3cc(Cl)ccc23)C1=S | 80.4 | 0.0548 (≈ 0.141 µM) |  |  |  |  |
| O=C1C(=O)N(c2ccccc2Cl)C(=S)N1CCCNc1ccnc2cc(Cl)ccc12 | 122 | 0.0397 (≈ 0.0864 µM) |  |  |  |  |
| O=C1C(=O)N(c2ccccc2Cl)C(=S)N1CCNc1ccnc2cc(Cl)ccc12 | 3.36 | 0.199 (≈ 0.448 µM) |  |  |  |  |
| O=C1C(=O)N(c2ccccc2)C(=S)N1CCCNc1ccnc2cc(Cl)ccc12 | 65.5 | 0.151 (≈ 0.354 µM) |  |  |  |  |
| CCCCN1C(=O)C(=O)N(CCCNc2ccnc3cc(Cl)ccc23)C1=S | 27.2 | 0.0697 (≈ 0.172 µM) |  |  |  |  |
| CCCCNC(=S)NCCNc1ccnc2cc(Cl)ccc12 | 750 | 0.00607 (≈ 0.018 µM) | 99.27 | 50.5 |  |  |
| C=CCNC(=S)NCCNc1ccnc2cc(Cl)ccc12 | 668 | 0.0261 (≈ 0.0814 µM) |  |  |  |  |
| S=C(NCCCNc1ccnc2cc(Cl)ccc12)Nc1ccccc1 | 968 | 0.01 (≈ 0.027 µM) |  |  |  |  |
| CCCCNC(=S)NCCCNc1ccnc2cc(Cl)ccc12 | 600 | 0.0118 (≈ 0.0337 µM) |  |  |  |  |
| S=C(NCCCNc1ccnc2cc(Cl)ccc12)Nc1ccccc1Cl | 1110 | 0.0102 (≈ 0.0251 µM) | 16.82 |  |  |  |
| O=C1S/C(=N\c2ccccc2)N(CCNc2ccnc3cc(Cl)ccc23)C1=O | 605 | 0.0295 (≈ 0.0718 µM) |  |  |  |  |
| C=CCNC(=S)NCCCNc1ccnc2cc(Cl)ccc12 | 582 | 0.042 (≈ 0.125 µM) |  |  |  |  |
| C=CC/N=C1\SC(=O)C(=O)N1CCNc1ccnc2cc(Cl)ccc12 | 603 | 0.0324 (≈ 0.0865 µM) |  |  |  |  |
| CCCC/N=C1\SC(=O)C(=O)N1CCCNc1ccnc2cc(Cl)ccc12 | 256 | 0.011 (≈ 0.0272 µM) |  |  |  |  |
| C=CC/N=C1\SC(=O)C(=O)N1CCCNc1ccnc2cc(Cl)ccc12 | 475 | 0.112 (≈ 0.287 µM) |  |  |  |  |
| O=C1C(=O)N(c2ccccc2)C(=S)N1CCNc1ccnc2cc(Cl)ccc12 | 118 | 0.119 (≈ 0.29 µM) |  |  |  |  |
| O=C1S/C(=N\c2ccccc2Cl)N(CCNc2ccnc3cc(Cl)ccc23)C1=O | 543 | 0.0121 (≈ 0.0272 µM) | 5.45 |  |  |  |
| O=C1S/C(=N\c2ccccc2)N(CCCNc2ccnc3cc(Cl)ccc23)C1=O | 637 | 0.011 (≈ 0.026 µM) |  |  |  |  |
| CCCC/N=C1\SC(=O)C(=O)N1CCNc1ccnc2cc(Cl)ccc12 | 480 | 0.0174 (≈ 0.0446 µM) |  |  |  |  |
| CCCCN1C(=O)C(=O)N(CCNc2ccnc3cc(Cl)ccc23)C1=S | 406 | 0.0331 (≈ 0.0846 µM) |  |  |  |  |
| O=C1S/C(=N\c2ccccc2Cl)N(CCCNc2ccnc3cc(Cl)ccc23)C1=O | 434 | 0.0175 (≈ 0.0381 µM) |  |  |  |  |
| C=CCN1C(=O)C(=O)N(CCNc2ccnc3cc(Cl)ccc23)C1=S | 141 | 0.104 (≈ 0.278 µM) |  |  |  |  |
| CCN(CC)CCCC(C)Nc1ccnc2cc(Cl)ccc12 (centres undefined) [CHLOROQUINE] |  |  |  |  | 73.92 | 99.05 |
